# Most compounds without a hit are left out; they make up all but 3.7% or so of the library.
# OX1R antag-1: antagonists of human orexin 1 receptor (OX1R) | O43613 | OX1R-expressing cells, FRET antagonist read-out | inhibition, % at 6.6 µM | 330,000 tested, 1.8% active; in the data active = inhibition mostly above about 38%, no sharp cut-off; inactive = mostly below about 40%
# GPR7 antagonist: antagonists of human GPR7 (neuropeptides B/W receptor 1). P48145. GPR7-expressing cells, fluorescence antagonist assay. AID 1861. inhibition, % at 4.4 µM. 290,000 tested, 1.1% active; in the data active = inhibition above about 16%, passing the limit was not always enough;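 note: cells stimulated with the agonist NPW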
# Target sequence (P48145 whole entry, looked up): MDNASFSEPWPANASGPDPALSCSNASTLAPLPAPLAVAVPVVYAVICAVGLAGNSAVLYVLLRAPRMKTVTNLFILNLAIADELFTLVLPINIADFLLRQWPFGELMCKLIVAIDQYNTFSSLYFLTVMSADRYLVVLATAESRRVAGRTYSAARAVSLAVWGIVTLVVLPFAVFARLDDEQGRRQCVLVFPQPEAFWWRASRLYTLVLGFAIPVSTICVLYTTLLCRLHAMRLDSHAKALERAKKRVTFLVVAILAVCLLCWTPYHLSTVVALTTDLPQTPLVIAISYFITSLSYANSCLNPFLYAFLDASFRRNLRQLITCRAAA
# PGE2 EP2 inh: EP2 receptor (human) inhibition; P43116; C6 glioma cells expressing human EP2, cAMP TR-FRET; cells stimulated with saturating PGE2; inhibition, % at 25 µM; 260,000 tested, 0.52% active; AID 1422;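 active = percent inhibition above 40 after rounding to a whole number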;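 note: rat C6 glioma host cells with rolipram phosphodiesterase inhibitor present; the protocol text gives 20 µM as final concentration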
# Target sequence (P43116 whole entry, looked up): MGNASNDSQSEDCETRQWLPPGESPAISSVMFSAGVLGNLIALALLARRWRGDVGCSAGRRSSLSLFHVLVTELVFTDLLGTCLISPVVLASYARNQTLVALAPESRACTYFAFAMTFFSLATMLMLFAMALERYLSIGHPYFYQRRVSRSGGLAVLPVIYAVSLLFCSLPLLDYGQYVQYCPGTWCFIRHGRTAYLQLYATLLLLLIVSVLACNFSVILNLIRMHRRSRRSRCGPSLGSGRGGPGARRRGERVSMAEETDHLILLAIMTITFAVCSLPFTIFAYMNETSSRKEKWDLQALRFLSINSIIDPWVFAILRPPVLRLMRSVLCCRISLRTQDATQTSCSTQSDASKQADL
# OX1R antag-2: blocks the human orexin 1 receptor; 330,000 tested, 0.43% active; CHO/OX1R cells, Fluo-8 calcium fluorescence, orexin A; O43613; inhibition, % at 5 µM;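 active = inhibition above its plate's threshold, mean inhibition of all tested compounds on the plate plus 3 SD, cut at about 37% in these data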
# EP2 mod: modulates human prostaglandin E2 receptor EP2 signaling | EP2-expressing cells, cAMP HTRF FRET, PGE2 co-stimulation | induction, % at 25 µM | AID 940 | 260,000 tested, 0.83% active | P43116;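 active = compounds whose cAMP rise, as percent of the full-agonist control response, exceeds 60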;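 note: rat C6 glioma line stably carrying human EP2 under a CMV promoter; the protocol text gives 20 µM as final concentration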
# CHO parental Ca: counter-screen for OX1R antagonists: effect in parental CHO cells | parental CHO-K1, ATP-induced calcium, Fluo-8 fluorescence | inhibition, % at 5.6 µM | 330,000 tested, 0.63% active | AID 463079;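 active = inhibition above that plate's mean sample inhibition plus 3 SD, cut at about 26% in these data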
#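 Assay system: untransfected parental CHO cell line. Also added: ATP agonist challenge. Dosing: one dose, 5.6 µM nominal. Measured by: Fluo-8 fluorescence. Read-out: % inhibition. Benchmarks: ATP wells versus no-ATP DMSO wells. Repeats: no replicates.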
# OX1R Fluo8 conf: OX1R (human) antagonism, confirmed; shares compounds with OX1R antag-2; CHO/OX1R cells, orexin A calcium Fluo-8 fluorescence; inhibition, % at 5 µM; 1,100 tested, 38% active; AID 492963; in the data active = inhibition above about 29%
# CHO Ca triplic: counter-screen for OX1R antagonists: effect in parental CHO cells; AID 492965; shares compounds with OX1R antag-2; parental CHO-K1, ATP-induced calcium, Fluo-8 fluorescence; inhibition, % at 5.6 µM; 1,100 tested, 9.3% active;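 active = inhibition above a per-plate limit, the mean inhibition of that plate's test compounds plus 3 SD, cut at about 25% in these data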
# OX1R HTRF conf: confirmation of human orexin 1 receptor antagonists, HTRF format; AID 492964; OX1R-expressing cells, HTRF antagonist assay; shares compounds with OX1R antag-1; inhibition, % at 6.6 µM; 1,800 tested, 49% active; in the data active = inhibition above about 55%;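 note: CHO cells expressing OX1R stimulated with orexin A at about EC80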
# CHO-K1 HTRF cnt: signal in parental CHO-K1 cells, OX1R antagonist counter-screen; shares compounds with OX1R antag-1; HTRF counterscreen; inhibition, % at 6.6 µM; 1,800 tested, 48% active; in the data active = inhibition above about 17%
# Numbers stand for hits; n = inactive; x = no result given.
SMILES,OX1R antag-1,GPR7 antagonist,PGE2 EP2 inh,OX1R antag-2,EP2 mod,CHO parental Ca,OX1R Fluo8 conf,CHO Ca triplic,OX1R HTRF conf,CHO-K1 HTRF cnt
COc1ccc(OC)c(NC(=O)c2cc(OC(C)=O)cc(C(=O)Nc3cc(OC)ccc3OC)c2)c1,85,n,x,n,x,n,54,n,85,n
CC(C)N(CCc1ccncc1)C(=S)Nc1ccc(F)c(Cl)c1,n,n,n,n,n,n,n,n,x,x
COc1ccc(CN(CC(=O)NCC2CCCO2)C(=O)CCC(=O)Nc2cc(C)on2)cc1 (stereo unspecified),n,n,n,n,n,n,x,x,x,x
C/C(=N\NC(=O)c1nnn(-c2nonc2N)c1CN(C)c1ccccc1)c1cccs1,53,n,x,n,x,n,n,n,79,n
COc1ccc(N(CC(=O)NCCc2cccc(C)c2)S(=O)(=O)c2c(C)noc2C)cc1,103,n,x,81,x,n,68,n,91,n
Cc1ccccc1-n1nnnc1SCc1csc(-c2ccccc2)n1,n,n,n,n,n,n,n,n,x,x
CCN1CCc2c(OCC(=O)N3CCCc4ccccc43)cccc2C1=O,n,n,n,n,n,n,x,x,x,x
COc1ccc(OCC(=O)NCc2n[nH]c(=O)c3ccccc23)cc1,n,x,x,n,x,n,x,x,x,x
Cc1c(Cl)cccc1NC(=O)N1CCCN(c2nc(-c3ccccc3)ns2)CC1,80,n,n,n,n,n,n,n,n,n
Cc1ccc(C(=O)N2CCC(C(=O)NC3CCCCCC3)CC2)cc1,n,n,x,n,x,n,x,x,x,x
C=CCn1c(=O)c2c(nc3n2CCN3c2cccc(Cl)c2C)n(C)c1=O,n,n,n,n,n,n,x,x,x,x
CS(=O)(=O)c1ccc(C(=O)Nc2cccc(-c3nc4ccccc4[nH]3)c2)cc1,72,n,x,n,x,n,n,n,63,n
O=C(OCCc1cc2ccccc2c(=O)o1)c1ccccc1C(F)(F)F,n,x,x,n,x,n,n,n,x,x
CCC(C(=O)NC1CCCC1)N(C(=O)c1snc(C(N)=O)c1N)c1ccc(OC)cc1 (stereo unspecified),n,n,n,n,n,n,x,x,x,x
COC(=O)/C=c1/s/c(=C(/C#N)C(=O)N2CCOCC2)n(-c2ccccc2)c1=O,118.3,n,n,n,n,n,x,x,n,48.7
Cc1cc(C)cc(C(=O)NC(CC(N)=O)c2ccc(NCCN3CCOCC3)c([N+](=O)[O-])c2)c1 (stereo unspecified),n,n,x,n,x,n,x,x,x,x
COc1cc(OC)c(C2NC(=O)NC(C)=C2C(=O)Nc2ccc(C)cc2)cc1OC (stereo unspecified),x,x,n,x,n,x,x,x,x,x
O=S(=O)(CCSc1nc2ccccc2o1)c1nc2ccccc2s1,41,n,n,62,n,n,n,n,n,n
OCCn1c(SCCOc2ccccc2F)nc2ccccc21,105,n,n,52,n,n,n,n,n,n
Cc1cc(NC(=O)CCC(=O)N(Cc2cccs2)C(C(=O)NC2CCCC2)c2ccccc2)no1 (stereo unspecified),92,n,n,51,n,n,44,n,93,n
O=C(COC(=O)c1cc(-c2ccc(Cl)s2)nc2ccccc12)NCc1ccco1,56,n,n,n,n,n,n,n,74,n
COc1ccc2ccccc2c1/C=N/NC(=O)c1cccc(C)c1,n,x,x,n,x,n,x,x,x,x
C[C@H](NC(=O)C1CCN(S(=O)(=O)c2ccccc2)CC1)C(=O)NCc1ccccn1,n,n,x,n,x,n,x,x,x,x
CCC(C)C(=O)N1c2ccccc2C(=C2SC(C(=O)OC)=C(C(=O)OC)S2)C(=S)C1(C)C (stereo unspecified),n,n,n,n,n,n,x,x,x,x
CCc1cc2c(SCC(=O)N(CC)c3c(N)n(Cc4ccccc4)c(=O)[nH]c3=O)ncnc2s1,84.2,n,n,n,n,n,47.9,n,92.6,n
SMILES,OX1R antag-1,GPR7 antagonist,PGE2 EP2 inh,OX1R antag-2,EP2 mod,CHO parental Ca,OX1R Fluo8 conf,CHO Ca triplic,OX1R HTRF conf,CHO-K1 HTRF cnt
CCOC(=O)C1=C(C)OC(N)=C(C#N)C1c1cc(SCC)oc1C (stereo unspecified),n,n,n,n,n,n,x,x,x,x
Cc1ccccc1N=C/C=C1/C=C(c2ccccc2)OC(C)(C)O1,n,n,n,n,n,n,x,x,x,x
O=C(NC(Nc1ncc(S(=O)(=O)c2ccc([N+](=O)[O-])cc2)s1)(C(F)(F)F)C(F)(F)F)c1ccc(Cl)cc1,119.6,n,x,n,n,n,30.1,65.0,57.8,35.7
CCN(CC(=O)Nc1cccc(S(=O)(=O)N(C)c2ccccc2)c1)Cc1ccccc1,28,x,x,77,x,n,n,n,n,n
CN1C(=O)C(O)(CC(=O)c2ccccc2O)c2cc(Br)ccc21 (stereo unspecified),n,n,n,n,n,n,x,x,x,x
CC(C)CCn1nnnc1CN1CCN(c2ccc(F)cc2)CC1,n,n,n,n,n,n,x,x,x,x
Cc1ccc(NC(=O)Nc2nnc(-c3ccncc3)s2)cc1C,41,n,n,n,n,n,n,n,n,n
O=C(Nc1cccc(-c2nc3ccccc3s2)c1)c1ccc2c(c1)OCO2,87,n,n,44,n,n,n,n,94,n
O=C(CCCOc1ccccc1)Nc1cccc([N+](=O)[O-])c1,n,n,n,n,n,n,n,n,x,x
COc1ccccc1CNS(=O)(=O)c1ccc2c(c1)CC(C)N2C(=O)C1CCC1 (stereo unspecified),60,n,x,55,x,n,30,n,68,n
Cc1nc2c3ccccc3nc(NNC(=O)CCC(=O)NCCC(C)C)n2n1,n,n,n,n,n,n,x,x,x,x
Cc1ccc(/C=N/NC(=O)c2nnn(-c3nonc3N)c2CN(C)c2ccccc2)s1,79,n,x,n,x,n,n,n,86,n
Cn1c(O)c(/C=C2\C=NN=C2c2ccccc2)sc1=S,39,n,n,41,n,n,n,n,n,n
CC(=O)Nc1ccc(NC(=O)C(C)OC(=O)C(C)SCC(=O)Nc2ccc(F)cc2)cc1 (stereo unspecified),89.0,x,x,n,x,n,45.8,n,86.8,n
Fc1ccc2c(c1)[C@H]1OCC[C@H]1[C@@H](c1ccco1)N2,n,n,n,n,n,n,x,x,x,x
Cc1cccc(/C=N/NC(=O)c2cc3c(s2)-c2ccccc2CC3)c1,87,n,n,81,n,n,92,n,85,n
O=C(Cc1ccc([N+](=O)[O-])cc1)NNC(=O)c1ccc2c(c1)OCO2,x,n,x,x,x,x,x,x,x,x
CCOC(=O)c1ccc2[nH]c3c(c2c1)CCCC3,78,n,x,n,x,n,n,n,n,n
Cc1c(NS(=O)(=O)c2cccc(C(=O)OCC(=O)N(C)C3CCCCC3)c2)c(=O)n(-c2ccccc2)n1C,98,n,n,37,n,n,58,n,90,n
CCSC1=N/C(=C\C=C2/Oc3ccccc3N2CC)C(=O)S1,n,n,n,n,n,n,n,n,x,x
Cn1c(N)c(C(=O)N/N=C/c2ccccc2)sc1=S,93,n,n,91,n,n,73,n,95,17
COc1ccc2oc(=Nc3cc(F)ccc3F)c(C(N)=O)cc2c1,87,n,n,n,n,n,43,n,75,n

# Compound activity (PubChem BioAssay)
